# TbMetRS inhib: T. brucei MetRS inhibitors, primary screen, biochemical, luminescence | purified T. brucei MetRS, ATP depletion, Kinase-Glo luminescence | methionyl-tRNA synthetase (Trypanosoma brucei brucei) | inhibition, % at 11.9 µM | actives 0.4% (n = 360,000);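 active means inhibition above a per-plate cutoff of the control wells' mean inhibition plus 3 SD, cut at about 5.5% in these data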;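 further: 0% = DMSO wells median and 100% = median of wells with control inhibitor compound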
#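 Test system – parasite MetRS enzyme · Reagent – substrates ATP, L-methionine and bulk Escherichia coli tRNA · Doses – 11.9 µM compound single dose, 0.9% DMSO · Times – 15 min enzyme-compound preincubation, 2 h reaction, 10 min detection, 25 °C · Signal – Kinase-Glo luminescence, ATP depletion format · Controls – DMSO-only wells as low control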
# MC4R barr agon: MC4R agonists recruiting beta-arrestin, primary screen, cell-based, luminescence, agonist arm of biased-ligand search. Melanocortin receptor 4 (Homo sapiens), P32245. U2OS MC4R beta-arrestin complementation; percent of melanotan II response, DMSO zero. activation, % at 8.9 µM. actives 0.98% (n = 360,000). AID 540308, 2011;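 active means activation above a per-plate cutoff, the mean activation of sample wells on that plate plus 3 SD, cut at about 8% in these data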
# Target sequence (P32245 whole entry, looked up): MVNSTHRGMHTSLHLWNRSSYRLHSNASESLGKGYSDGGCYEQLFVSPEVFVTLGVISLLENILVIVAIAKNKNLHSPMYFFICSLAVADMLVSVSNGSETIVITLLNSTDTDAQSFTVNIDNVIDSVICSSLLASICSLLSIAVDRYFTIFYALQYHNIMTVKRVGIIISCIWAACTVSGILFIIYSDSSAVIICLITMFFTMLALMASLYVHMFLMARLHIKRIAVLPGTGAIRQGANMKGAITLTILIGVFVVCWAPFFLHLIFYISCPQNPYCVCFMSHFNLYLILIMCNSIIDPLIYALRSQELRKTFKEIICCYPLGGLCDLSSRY
# H9c2 TAG inh: inhibitors of triacylglycerol accumulation, primary screen, cell-based, uHTS, fluorescence, H9c2; actives 0.66% (n = 230,000); H9c2 cells, Nile Red lipid (TAG) fluorescence; cells loaded with 200 µM oleic acid; inhibition, % at 12.5 µM;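 active means pattern-corrected inhibition of lipid staining of at least 50% with the nuclear-stain viability signal not falling by more than 50%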;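 further: 0% = DMSO wells and 100% = triacsin C control wells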
# aDG glyco act: activators of alpha-DG glycosylation, primary screen, uHTS, Pro5-aDG cells, AlphaScreen; actives 0.22% (n = 360,000); alpha-DG glycosylation AlphaScreen (IIH6); 0% Pro5, 100% B10-LARGE cell signal; AID 624168, 2012; activation, % at 10 µM;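 active means activation of at least 8% versus controls, or a plate z-score of at least 8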;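 further: Pro5 are CHO cells carrying HIG-tagged alpha-DG that lacks glycosylation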
# MC4R antag cAMP: MC4R antagonists of cAMP signaling, primary screen, cell-based, TR-FRET, antagonist arm of biased-ligand search. MC4R-expressing cells, MTII-stimulated cAMP, LANCE TR-FRET. Melanocortin receptor 4 (Homo sapiens), P32245. inhibition, % at 6.5 µM. actives 0.48% (n = 360,000);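 active means inhibition above its plate's cutoff, the mean of tested wells on that plate plus 3 SD, cut at about 29% in these data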;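 further: 0% = Melanotan II alone and 100% = Melanotan II plus saturating MCL0020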
#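 material = U2OS cells stably expressing human melanocortin 4 receptor (MC4R) | also added = Melanotan II challenge | dosing = single nominal compound dose of 6.5 µM | detection = TR-FRET with Eu-cAMP and labeled anti-cAMP, 671 nm | replication = singlicate | timing = compound 30 min, challenge 1 h, detection 1 h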
# NTR1 agonist: agonists of human NTR1, primary screen, imaging, U2OS cells, beta-arrestin-GFP, high content. Neurotensin receptor type 1 (Homo sapiens), P30989. NTR1-U2OS beta-arrestin-GFP spot imaging, agonist mode. activation, % at 20 µM. actives 0.17% (n = 330,000). AID 493036, 2011;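 active means activation at or above 40% of the spot to cytoplasm intensity ratio, with at least 20 cells analyzed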;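 further: 0% = DMSO without peptide and 100% = 100 nM NTR1 peptide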
# Active calls of the source: *; . = not tested or not shown. In the library only some 2.4% were active in any assay of this set; here they are far more common.
SMILES,TbMetRS inhib,MC4R barr agon,H9c2 TAG inh,aDG glyco act,MC4R antag cAMP,NTR1 agonist
Cc1ccc(CN2C(=O)N/C(=C\c3ccc(N4CCOCC4)cc3)C2=O)cc1,-1,8.6*,.,0,-2,3
CC1=C(C(=O)N(C(C)C)C(C)C)CC(CC(=O)NC2CC2)C(=O)N1CCCN1CCCC1=O (centres undefined),1,.,.,0,.,.
O=C(N/N=C\c1ccc(-c2ccccc2[N+](=O)[O-])o1)C1COc2cc3ccccc3cc2O1 (centres undefined),10*,-1,-7,0,3,-2
CN(C)CCCNC(=O)C[C@H]1C[C@H](C(=O)N2CCOCC2)[C@@]2(CCC3CCCC3)c3[nH]c4cc(-c5ccco5)ccc4c3CCN2C1=O,-1,-2,60*,1,3,17
COC(=O)[C@@]12C[C@@H](CC(=O)N3CCOCC3)C(=O)N(Cc3ccco3)C1=CCC(C)(C)C2,-1,.,.,0,.,.
CCCCCc1c(C)nc(Nc2ccccc2)[nH]c1=O,7.8*,2,.,0,14,6
CC1CCCCN1S(=O)(=O)c1ccc(C(=O)N(CCCN(C)C)c2nc3ccc(Br)cc3s2)cc1 (centres undefined),0,8.8*,16,2,7,24
COc1ccc(C(C(=O)NCc2ccccc2)n2c(=O)c(-c3cc4ccccc4[nH]3)nc3ccccc32)cc1 (centres undefined),0,.,.,2,.,.
O=C(NC1CCCC1)C(c1ccccc1)n1c(CSCCOc2ccccc2)nc2ccccc21 (centres undefined),1,.,.,0,.,.
N#CC(=Nc1cccc(F)c1)C1=C(O)c2ccccc2C1=O,0,.,.,0,.,.
Oc1c(Cl)cc(Cl)cc1/C=N/c1nc(-c2ccc(Cl)cc2)cs1,0,-2,.,0,34*,-1
COc1ccc(OCCNc2cc(Cl)ccc2[N+](=O)[O-])cc1,-1,10*,.,0,13,0
N#CC(=Cc1cccs1)c1nc(-c2ccc(Cl)cc2)cs1,0,9.2*,-28,-1,-10,.
O=[N+]([O-])c1cc(Cl)ccc1Sc1cccc2cccnc12,1,8.8*,.,0,5,2
CCOC(=O)C1=CCN(S(=O)(=O)c2ccc(F)cc2)C1c1ccc(Cl)c(Cl)c1 (centres undefined),-1,.,.,0,.,.
Cc1ccc(-c2csc3nc4c5ccccc5c(NCCCN5CCOCC5)nn4c(=O)c23)cc1,.,.,.,.,.,24
O=C(Nc1ccsc1C(=O)NC1CCCCC1)c1ccc(F)cc1,0,12*,.,3,15,10
CCOC(=O)C1CCCN(C(=O)c2cccnc2Oc2ccccc2)CC1 (centres undefined),0,-2,-9,0,8,.
Cc1cc(C)nc(SCC(=O)Nc2ncc(Cc3cccc(Cl)c3Cl)s2)n1,0,8.8*,.,0,-7,2
COc1ccc(CNC(=O)c2cc3c(C)nc4ccccc4c3o2)c(OC)c1,-1,8.6*,-27,0,6,2
CCCC(=O)N1CCC1(C)C(=O)NS(=O)(=O)c1ccccc1 (centres undefined),1,2,1,0,6,.
Cc1cc(C)n(-c2ccc(C(=O)OCC(=O)Nc3cc(S(C)(=O)=O)ccc3Cl)cc2)n1,0,1,-6,0,1,1
Cc1cccc(C)c1NC(=O)C1(C)CN(S(C)(=O)=O)CC(=O)N1CCc1ccc(O)cc1 (centres undefined),-1,.,.,0,.,.
CCCNC(=O)C1(C)CCN(C(=O)COCc2ccccc2)C1 (centres undefined),0,-1,-1,0,-2,.
COc1ccc2[nH]cc(C(=O)CCl)c2c1,0,-2,72*,0,26,7
SMILES,TbMetRS inhib,MC4R barr agon,H9c2 TAG inh,aDG glyco act,MC4R antag cAMP,NTR1 agonist
O=C(Nc1c2ccccc2nc2ccccc12)C(Cl)(Cl)Cl,-2,2,66*,1,4,2
COCCCNC(=O)C[C@@H]1C[C@@]2(C(=O)OC)CC(C)(C)CC=C2N(Cc2ccccc2)C1=O,-1,.,.,0,.,.
COc1cc(C2CC(=O)Oc3c2c(=O)n(C)c2ccccc32)ccc1O (centres undefined),-1,-2,.,0,21,1
Cc1ccccc1NC(=O)C(=O)c1cn(C)c2ccccc12,-1,12*,4,0,-3,0
CCCc1nc2oc3c(NCCCN(C)C)ncnc3c2c2c1CCCC2,-1,0,63*,2,2,6
Cc1ccc2oc(-c3cccc(NC(=O)Cc4cccs4)c3)nc2c1,0,13*,.,0,5,23
COC(=O)C1=CN(c2ccc(C(C)(C)C)cc2)C(N)=C(C#N)C1c1cccc([N+](=O)[O-])c1 (centres undefined),0,.,.,0,.,.
COCc1ccc(C(=O)Nc2cccc(S(=O)(=O)N(C)c3ccccc3)c2)cc1,0,1,-20,1,5,3
O=C(CN(CCc1ccccc1)S(=O)(=O)c1ccc(Br)cc1)N/N=C/c1ccc2c(c1)OCO2,0,8.5*,.,0,12,26
CN(N=Nc1nc[nH]c1C(N)=O)C1CCCCC1,0,.,.,0,.,.
C=C(C)C(=O)Oc1ccc(N=Nc2ccc(C)cc2)ccc1=O,0,-3,17,-1,9,.
CC(=O)Cn1ncc(Br)c(Br)c1=O,0,5,61*,-1,21,.
CCCCNC(=O)C[C@@H]1C[C@@]2(C(=O)OC)CCCCC=C2N(Cc2ccccc2)C1=O,0,.,.,0,.,.
COc1ccc2sc(-c3ccccc3OC)c(C#Cc3cncn3C)c2c1,0,8.6*,-3,0,12,18
O=C(C[C@H]1CC[C@@H]2[C@H](COC[C@@H](O)CN2Cc2cccc(F)c2)O1)NCC1CCCCC1,0,.,.,0,.,.

# Bioassay records from PubChem.
